Laboratory results taken from ChEMBL document CHEMBL5058577, “EUbOPEN Chemogenomics Library 2 (Multiplex)” (2022).

Test system: HEK-293T
Experiment: Multiplex assay against HEK293T
Format: toxicity, cell-based
Details: human
How it was run: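 Hoechst33342, BioTracker Green Microtubule Cytoskeleton Dye, MitoTracker Red and Annexin V Alexa Fluor 680 were added to live cells at seeding, and imaging on a CQ1 microscope at 37°C and 5% CO2 followed compound addition. Gating by CellPathfinder machine learning separated cells into Hoechst high-intensity objects or normal cells, then normal cells into healthy, pyknosed or fragmented nuclei, then pyknosed cells into mitotic or apoptotic. Per cents of healthy-nucleus cells are reported for the tubulin, mitochondrial-mass and membrane-permeability phenotypes.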

[1] = 12 h, 1 µM, compound concentration 1 uM, replicate 1
[2] = 12 h, 1 µM, compound concentration 1 uM, replicate 2
[3] = 12 h, 10 µM, compound concentration 10 uM, replicate 1
[4] = 12 h, 10 µM, compound concentration 10 uM, replicate 2
[5] = 24 h, 1 µM, compound concentration 1 uM, replicate 1
[6] = 24 h, 1 µM, compound concentration 1 uM, replicate 2
[7] = 24 h, 10 µM, compound concentration 10 uM, replicate 1
[8] = 24 h, 10 µM, compound concentration 10 uM, replicate 2
[9] = 48 h, 1 µM, compound concentration 1 uM, replicate 1
[10] = 48 h, 1 µM, compound concentration 1 uM, replicate 2
[11] = 48 h, 10 µM, compound concentration 10 uM, replicate 1
[12] = 48 h, 10 µM, compound concentration 10 uM, replicate 2

For CN1CCN(c2cc(-c3ccccc3)nc(N)n2)CC1, the “Population Apoptotic (%)” value [1] was 40%, the “Population Fragmented Nuclei (%)” value [1] was 8% and the “Population Healthy Nuclei (%)” value [1] was 79%. The “Population Hoechst High Intensity Objects (%)” value [1] was 6%, the “Population Membrane Permeable-Phenotype (%)” value [1] was 0% and the “Population Mitochondria Different-Phenotype (%)” value [1] was 35%. For the same compound, the “Population Mitotic Cells (%)” value [1] was 60%, the “Population Normal (%)” value [1] was 93% and the “Population Pyknosed Nuclei (%)” value [1] was 11%. The “Population Tubulin-Different-Phenotype (%)” value [1] was 21%, the “Total Cell Count” value [1] was 383 and the “Population Apoptotic (%)” value [2] was 34%. The “Population Fragmented Nuclei (%)” value [2] was 5%, the “Population Healthy Nuclei (%)” value [2] was 84% and the “Population Mitochondria Different-Phenotype (%)” value [2] was 48%. The “Population Mitotic Cells (%)” value [2] was 65%, the “Population Pyknosed Nuclei (%)” value [2] was 10% and the “Population Tubulin-Different-Phenotype (%)” value [2] was 16%. For the same compound, the “Total Cell Count” value [2] was 354, the “Population Apoptotic (%)” value [3] was 23% and the “Population Fragmented Nuclei (%)” value [3] was 7%. For the same compound, the “Population Healthy Nuclei (%)” value [3] was 82%, the “Population Hoechst High Intensity Objects (%)” value [3] was 7% and the “Population Membrane Permeable-Phenotype (%)” value [3] was 0%. For the same compound, the “Population Mitochondria Different-Phenotype (%)” value [3] was 46%, the “Population Mitotic Cells (%)” value [3] was 76% and the “Population Normal (%)” value [3] was 92%. The “Population Pyknosed Nuclei (%)” value [3] was 9%, the “Population Tubulin-Different-Phenotype (%)” value [3] was 30% and the “Total Cell Count” value [3] was 416. For the same compound, the “Population Apoptotic (%)” value [4] was 36%, the “Population Fragmented Nuclei (%)” value [4] was 6% and the “Population Healthy Nuclei (%)” value [4] was 81%. For the same compound, the “Population Hoechst High Intensity Objects (%)” value [4] was 10%, the “Population Mitochondria Different-Phenotype (%)” value [4] was 63% and the “Population Mitotic Cells (%)” value [4] was 63%. The “Population Normal (%)” value [4] was 89%, the “Population Pyknosed Nuclei (%)” value [4] was 12% and the “Population Tubulin-Different-Phenotype (%)” value [4] was 20%. For the same compound, the “Total Cell Count” value [4] was 296, the “Population Apoptotic (%)” value [5] was 20% and the “Population Fragmented Nuclei (%)” value [5] was 9%. For the same compound, the “Population Healthy Nuclei (%)” value [5] was 79%, the “Population Hoechst High Intensity Objects (%)” value [5] was 4% and the “Population Membrane Permeable-Phenotype (%)” value [5] was 1%. For the same compound, the “Population Mitochondria Different-Phenotype (%)” value [5] was 16%, the “Population Mitotic Cells (%)” value [5] was 79% and the “Population Normal (%)” value [5] was 95%. For the same compound, the “Population Pyknosed Nuclei (%)” value [5] was 11%, the “Population Tubulin-Different-Phenotype (%)” value [5] was 12% and the “Total Cell Count” value [5] was 488. For the same compound, the “Population Apoptotic (%)” value [6] was 36%, the “Population Healthy Nuclei (%)” value [6] was 82% and the “Population Mitochondria Different-Phenotype (%)” value [6] was 24%. The “Population Mitotic Cells (%)” value [6] was 63%, the “Population Pyknosed Nuclei (%)” value [6] was 8% and the “Population Tubulin-Different-Phenotype (%)” value [6] was 8%. For the same compound, the “Total Cell Count” value [6] was 480, the “Population Apoptotic (%)” value [7] was 44% and the “Population Fragmented Nuclei (%)” value [7] was 13%. The “Population Healthy Nuclei (%)” value [7] was 75%, the “Population Hoechst High Intensity Objects (%)” value [7] was 6% and the “Population Membrane Permeable-Phenotype (%)” value [7] was 0%. The “Population Mitochondria Different-Phenotype (%)” value [7] was 32%, the “Population Mitotic Cells (%)” value [7] was 55% and the “Population Normal (%)” value [7] was 93%. For the same compound, the “Population Pyknosed Nuclei (%)” value [7] was 11%, the “Population Tubulin-Different-Phenotype (%)” value [7] was 19% and the “Total Cell Count” value [7] was 577. The “Population Apoptotic (%)” value [8] was 34%, the “Population Fragmented Nuclei (%)” value [8] was 9% and the “Population Healthy Nuclei (%)” value [8] was 79%. The “Population Hoechst High Intensity Objects (%)” value [8] was 9%, the “Population Mitochondria Different-Phenotype (%)” value [8] was 50% and the “Population Mitotic Cells (%)” value [8] was 65%. The “Population Normal (%)” value [8] was 90%, the “Population Tubulin-Different-Phenotype (%)” value [8] was 17% and the “Total Cell Count” value [8] was 378. For the same compound, the “Population Apoptotic (%)” value [9] was 23%, the “Population Fragmented Nuclei (%)” value [9] was 13% and the “Population Healthy Nuclei (%)” value [9] was 78%. For the same compound, the “Population Hoechst High Intensity Objects (%)” value [9] was 1%, the “Population Membrane Permeable-Phenotype (%)” value [9] was 1% and the “Population Mitochondria Different-Phenotype (%)” value [9] was 12%. The “Population Mitotic Cells (%)” value [9] was 76%, the “Population Normal (%)” value [9] was 98% and the “Population Pyknosed Nuclei (%)” value [9] was 7%. The “Population Tubulin-Different-Phenotype (%)” value [9] was 12%, the “Total Cell Count” value [9] was 745 and the “Population Apoptotic (%)” value [10] was 14%. For the same compound, the “Population Healthy Nuclei (%)” value [10] was 80%, the “Population Hoechst High Intensity Objects (%)” value [10] was 2% and the “Population Membrane Permeable-Phenotype (%)” value [10] was 0%. For the same compound, the “Population Mitochondria Different-Phenotype (%)” value [10] was 14%, the “Population Mitotic Cells (%)” value [10] was 85% and the “Population Normal (%)” value [10] was 97%. The “Population Pyknosed Nuclei (%)” value [10] was 6%, the “Population Tubulin-Different-Phenotype (%)” value [10] was 9% and the “Total Cell Count” value [10] was 804. For the same compound, the “Population Apoptotic (%)” value [11] was 16%, the “Population Fragmented Nuclei (%)” value [11] was 17% and the “Population Healthy Nuclei (%)” value [11] was 75%. The “Population Hoechst High Intensity Objects (%)” value [11] was 3%, the “Population Membrane Permeable-Phenotype (%)” value [11] was 0% and the “Population Mitochondria Different-Phenotype (%)” value [11] was 25%. The “Population Mitotic Cells (%)” value [11] was 83%, the “Population Normal (%)” value [11] was 96% and the “Population Pyknosed Nuclei (%)” value [11] was 6%. The “Population Tubulin-Different-Phenotype (%)” value [11] was 14%, the “Total Cell Count” value [11] was 861 and the “Population Apoptotic (%)” value [12] was 27%. For the same compound, the “Population Fragmented Nuclei (%)” value [12] was 13%, the “Population Healthy Nuclei (%)” value [12] was 81% and the “Population Membrane Permeable-Phenotype (%)” value [12] was 1%. The “Population Mitochondria Different-Phenotype (%)” value [12] was 24%, the “Population Mitotic Cells (%)” value [12] was 72% and the “Population Pyknosed Nuclei (%)” value [12] was 4%. The “Population Tubulin-Different-Phenotype (%)” value [12] was 11% and the “Total Cell Count” value [12] was 645.
